Fewer inactive variants are shown than the library holds.
B1: tRNA (parent)
chain: GUUCCGUUGGCGUAAUGGUAACGCGUCUCCCUCCUAAGGAGAAGACUGCGGGUUCGAGUCCCGUACGGAACG

Variants of: B1
Test: yeast fitness relative to wild type (ratio to wild type); higher = fitter; tRNA-Arg(CCU), competitive growth, 37 C, YPD
Summary of the method: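 Variants of the tRNA-Arg(CCU) gene were chemically synthesised with a 3% per-site mutation rate across 69 sites and placed at the native genomic locus in Saccharomyces cerevisiae. Six parallel replicates of the pooled strains were competed in YPD at 37°C for 24 hours, and gene amplicons from the start and end populations were read by 100-nucleotide paired-end sequencing. Darwinian fitness relative to wild type was derived from changes in genotype frequencies. Genotypes required ≥ 100 starting reads, and estimates < 0.5 were set to 0.5.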
With C30A U32A G38A C55A A65C the yeast fitness was no more than 0.5. C30A A42G G50A C62U showed a yeast fitness of no more than 0.5. For C30A C31G G67C, the yeast fitness was 0.546. Work on C30G G39A G58U C62A yielded a yeast fitness of no more than 0.5. With C30G C49U G67C the yeast fitness was no more than 0.5. For C30G C46G A69U, the yeast fitness was 0.586. In the case of C29U G38A G48C C66U, the yeast fitness is reported as no more than 0.5. Variant C30G C61G has a yeast fitness of 0.697. C30G C61U showed a yeast fitness of 0.57. In the case of C30G C61A, the yeast fitness is reported as no more than 0.5. Variant C30G C34A C49G G50A U64A G68C has a yeast fitness of no more than 0.5. Variant C29U U59C has a yeast fitness of 0.868. For C29U U59A, the yeast fitness was 0.701. In the case of C29U C66G, the yeast fitness is reported as 0.732. In the case of C30A C34G A45U, the yeast fitness is reported as no more than 0.5. With C29U C34G the yeast fitness was 0.603. For C29U C34U, the yeast fitness was 0.716. For C30A C33A C62A, the yeast fitness was no more than 0.5. C30A U35A A42G A43C gave a yeast fitness of no more than 0.5. Variant C30A C31U A36G G50A C66U has a yeast fitness of no more than 0.5. Work on C30G C46U C49G U64A yielded a yeast fitness of no more than 0.5. In the case of C30A U64C, the yeast fitness is reported as 0.885. For C30A A65C C66U, the yeast fitness was no more than 0.5. C29U G48A G56C showed a yeast fitness of 0.536. For C30A C34G A65U, the yeast fitness was no more than 0.5. In the case of C30A A36U A42G, the yeast fitness is reported as no more than 0.5. Work on C29U G63A G67A yielded a yeast fitness of 0.523. In the case of C30G C46G U53C A57G A69U, the yeast fitness is reported as no more than 0.5. In the case of C30A G44C, the yeast fitness is reported as 0.795. In the case of C30A U53A C66U, the yeast fitness is reported as no more than 0.5. Variant C30A G52A A57U has a yeast fitness of no more than 0.5. In the case of C30A G58C G63A, the yeast fitness is reported as no more than 0.5. For C30A G38A, the yeast fitness was 0.783. Work on C30A G50A yielded a yeast fitness of 0.677. Work on C30G G44C G51C yielded a yeast fitness of 0.549. In the case of C30G A37G A43U, the yeast fitness is reported as 0.593. C29U C33U U54A G56A gave a yeast fitness of no more than 0.5. With C29U C46U C66U the yeast fitness was 0.63. Variant C30G C31G A43G A57G has a yeast fitness of no more than 0.5. For C29U C62U, the yeast fitness was 0.763. C29U C62G showed a yeast fitness of 0.656. Variant C30G C34U A57G C60U G68C has a yeast fitness of no more than 0.5. C30A G44A A45C gave a yeast fitness of no more than 0.5. C30G A40C C55G gave a yeast fitness of 0.624. For C30G C49A U53C C66G, the yeast fitness was 0.513. Variant C30A A42G has a yeast fitness of 0.809. C30G C34G C66U showed a yeast fitness of no more than 0.5. With C30A G38A C55A A65C the yeast fitness was 0.58. C30G C31A U47G G58C gave a yeast fitness of no more than 0.5. C30A A36U G38C C66A gave a yeast fitness of 0.577. With C30G A36C C49A C55A G63C A69C the yeast fitness was 0.608. Work on C30G A45C yielded a yeast fitness of 0.669. Work on C30A C49U yielded a yeast fitness of 0.898. For C30A C49G, the yeast fitness was 0.798. C30G C31U U32C gave a yeast fitness of no more than 0.5. C29U C49U C61U showed a yeast fitness of 0.532. Work on C29U C49U C61A yielded a yeast fitness of no more than 0.5. C30G C34G A37G A45G gave a yeast fitness of no more than 0.5. Work on C30G A43C C60G yielded a yeast fitness of no more than 0.5. In the case of C30G C62U, the yeast fitness is reported as 0.643. Work on C29U G48C G52A yielded a yeast fitness of 0.591. With C30A A43G A69U the yeast fitness was 0.618. For C29U C55U C66U, the yeast fitness was 0.58. C30A G50A A69C showed a yeast fitness of 0.675. For C30G G41A A45C U64A, the yeast fitness was 0.579. With C30A C31U A36G C55U the yeast fitness was no more than 0.5. Work on C30G C49A U54G A65G yielded a yeast fitness of no more than 0.5. Work on C30A A57G A70U yielded a yeast fitness of 0.765. With C30G C34A A57U C61G the yeast fitness was no more than 0.5. C29U G44A showed a yeast fitness of 0.818. Variant C29U C34G A43U C62U has a yeast fitness of no more than 0.5. C29U C60A gave a yeast fitness of 0.627. For C29U C60G, the yeast fitness was 0.515. Variant C29U C60U has a yeast fitness of 0.758. With C29U U32G A43U G44C the yeast fitness was no more than 0.5. C30A A45C C46U A57C gave a yeast fitness of no more than 0.5. With C30A C62A A70G the yeast fitness was 0.547. For C30A U54A A69C, the yeast fitness was 0.539. C30A G51A G67U showed a yeast fitness of no more than 0.5. C30A G51A G52A U53C G56A C61G showed a yeast fitness of no more than 0.5. Work on C30G C31U C46U yielded a yeast fitness of 0.609. C30A C62U A70U gave a yeast fitness of 0.709. Work on C29U C49A G68C yielded a yeast fitness of 0.584.
